Key:
[1] = molecular target: D(2) dopamine receptor (Homo sapiens, UniProt P14416); assay: In vitro binding affinity against recombinant human dopamine receptor D2L […]
Procedure, shortened: (§1)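 Affinities are Ki values (nM) at human D2L and human 5-HT2A receptors, reported as mean ± SEM of three independent experiments.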

[2] = molecular target: 5-hydroxytryptamine receptor 2A (Homo sapiens, UniProt P28223); assay: In vitro binding affinity against recombinant human 5-hydroxytryptamine 2A receptor […]; procedure, shortened: as §1
Sequence of 5-hydroxytryptamine receptor 2A (P28223 whole entry): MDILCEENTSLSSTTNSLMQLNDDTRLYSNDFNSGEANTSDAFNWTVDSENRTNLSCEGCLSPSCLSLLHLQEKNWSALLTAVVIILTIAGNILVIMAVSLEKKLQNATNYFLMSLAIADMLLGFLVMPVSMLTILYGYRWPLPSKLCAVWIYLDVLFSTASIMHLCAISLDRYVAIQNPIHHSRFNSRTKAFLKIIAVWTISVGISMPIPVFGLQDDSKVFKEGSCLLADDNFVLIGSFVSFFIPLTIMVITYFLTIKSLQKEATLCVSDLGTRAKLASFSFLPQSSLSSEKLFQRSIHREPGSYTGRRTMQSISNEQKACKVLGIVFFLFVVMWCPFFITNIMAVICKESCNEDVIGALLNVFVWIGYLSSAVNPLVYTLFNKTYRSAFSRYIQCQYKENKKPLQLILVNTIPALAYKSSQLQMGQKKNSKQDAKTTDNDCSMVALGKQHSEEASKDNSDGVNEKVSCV

Sequence of D(2) dopamine receptor (P14416 whole entry): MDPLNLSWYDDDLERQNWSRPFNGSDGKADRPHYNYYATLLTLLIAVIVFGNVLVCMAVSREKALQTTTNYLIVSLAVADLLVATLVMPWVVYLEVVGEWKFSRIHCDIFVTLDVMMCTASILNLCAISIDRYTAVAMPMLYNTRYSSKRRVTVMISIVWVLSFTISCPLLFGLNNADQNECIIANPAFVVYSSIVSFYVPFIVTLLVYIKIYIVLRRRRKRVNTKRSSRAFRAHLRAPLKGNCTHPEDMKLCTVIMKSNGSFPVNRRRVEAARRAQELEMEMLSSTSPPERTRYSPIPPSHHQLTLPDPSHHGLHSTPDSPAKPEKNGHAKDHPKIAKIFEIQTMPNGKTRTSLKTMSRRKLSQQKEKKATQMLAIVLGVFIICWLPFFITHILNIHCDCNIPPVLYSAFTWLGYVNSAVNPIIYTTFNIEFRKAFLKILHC

Row | Structure (SMILES) | Ki [1] [nM] | Ki [2] [nM]
1 | CCN1CCN(c2cc(-c3ccc(F)cc3)c3c(n2)CC[C@@H](O)CCC3)CC1 | 11.9 | 17.9
2 | CCN1CCN(c2cc(-c3ccc(F)cc3)c3c(n2)CCC[C@H](O)CC3)CC1 | 21.2 | 18.5
3 | CCN1CCN(c2cc(-c3ccc(F)cc3)c3c(n2)CC[C@H](O)CCC3)CC1 | 3.6 | 9.67
4 | CCN1CCN(c2cc(-c3ccc(F)cc3)c3c(n2)CCCCCC3)CC1 [BLONANSERIN] | 0.14 | 0.81
5 | CCN1CCN(c2cc(-c3ccc(F)cc3)c3c(n2)CCC[C@@H](O)CC3)CC1 | 6.2 | 14.7

— ChEMBL document CHEMBL1141892, “Syntheses and properties of the major hydroxy metabolites in humans of blonanserin AD-5423, a novel antipsychotic agent” (Bioorg Med Chem Lett, 2005)
